According to ChEMBL document CHEMBL1122326, “Nonsteroidal antiinflammatory agents. 2. [(Heteroarylamino)phenyl]alkanoic acids” (J Med Chem, 1983):

Assays:
[1] = test system: Rattus norvegicus; assay: ED50 value was evaluated for antiinflammatory activity by carrageenan-induced rat paw edema method (CPE) on peroral administration; format: functional; conditions: po
How it was run: (§1)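 Male Wistar rats, 5 to 10 per dose, 4 to 5 doses per drug, given orally in 0.5% aqueous tragacanth. Edema was induced by subcutaneous carrageenin into the left hind paw. A rat counted as positive at ≥25% inhibition versus vehicle at 3 h. ED50 with 95% confidence limits was calculated by Litchfield-Wilcoxon, after a screen at 80 mg/kg.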

[2] = test system: Mus musculus; assay: ED50 value was evaluated for analgesic activity by phenylquinone -induced writhing test in mice on peroral administration; value may range from 20.6 to 66.0; format: functional; conditions: po
How it was run: (§2)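 Female ddN mice, 5 to 15 per dose, given drug orally in 0.5% aqueous tragacanth. Writhing was induced by ip phenylquinone (0.03%), and writhes were counted over 15 min.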

[3] = test system: Mus musculus; assay: ED50 value was evaluated for analgesic activity by phenylquinone -induced writhing test in mice on peroral administration; format: functional; conditions: po; how it was run: as §2
[4] = test system: Rattus norvegicus; assay: ED50 value was evaluated for antiinflammatory activity by carrageenan-induced rat paw edema method (CPE) on peroral administration; value may range from 39.61 to 80.81; format: functional; conditions: po; how it was run: as §1
[5] = test system: Mus musculus; assay: ED50 value was evaluated for analgesic activity by phenylquinone -induced writhing test in ddN strain mice on peroral administration; value ranges from 32.7-76.20; format: functional; conditions: po
[6] = test system: Rattus norvegicus; assay: Evaluated for the UD50 value by gastric ulcer assay in rats on peroral administration of dose; value ranges from 82.3-182; format: functional, Stomach
How it was run: (§3)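 Male Wistar rats fasted for 24 h were given a single oral dose in 0.5% aqueous tragacanth and killed 6 h later. Stomachs were inspected macroscopically. UD50 is the dose producing ulcers in 50% of rats, taken from each compound's regression line.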

[7] = test system: Rattus norvegicus; assay: ED50 value was evaluated for antiinflammatory activity by carrageenan-induced rat paw edema method (CPE) on peroral administration; value may range from 7.05 to 37.13; format: functional; conditions: po; how it was run: as §1
[8] = test system: Rattus norvegicus; assay: ED50 value was evaluated for antiinflammatory activity by carrageenan-induced rat paw edema method (CPE) on peroral administration; value may range from 50.5 to 120.0; format: functional; conditions: po; how it was run: as §1
[9] = test system: Mus musculus; assay: ED50 value was evaluated for analgesic activity by phenylquinone-induced writhing test in mice on peroral administration; format: functional; conditions: po; how it was run: as §2
[10] = test system: Rattus norvegicus; assay: Evaluated for the UD50 value by gastric ulcer assay in rats on peroral administration of dose; value may range from 368-807; format: functional, Stomach; how it was run: as §3
[11] = Ratio between UD50 and ED50 in carrageenan paw edema was determined; format: functional
How it was run: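 Gastric UD50 (fasted male Wistar rats, single oral dose, stomach scored macroscopically at 6 h) was divided by oral CPE ED50 (male Wistar rats, paw carrageenin, ≥25% inhibition at 3 h, Litchfield-Wilcoxon).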

[12] = Evaluated for the acute lethal toxicity in mice on peroral administration of dose; value may range from 430 to 1236; format: organism-based; conditions: mouse, in vivo, po
How it was run: (§4)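 Single oral dose, in 0.5% aqueous tragacanth, given to male Std:ddY mice. LD50 was derived from mortality over 7 days.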

[13] = test system: Mus musculus; assay: ED50 value was evaluated for analgesic activity by phenylquinone -induced writhing test in mice on peroral administration; value may range from 35.3 to 283; format: functional; conditions: po; how it was run: as §2
[14] = Evaluated for the acute lethal toxicity in mice on peroral administration of dose; value may range from 1539 to 2362; format: organism-based; conditions: mouse, in vivo, po; how it was run: as §4
[15] = test system: Rattus norvegicus; assay: Evaluated for the UD50 value by gastric ulcer assay in rats on peroral administration of dose; format: functional, Stomach; how it was run: as §3
[16] = test system: Rattus norvegicus; assay: ED50 value was evaluated for antiinflammatory activity by carrageenan-induced rat paw edema method (CPE) on peroral administration; value may range from 3.87 to 25.90; format: functional; conditions: po; how it was run: as §1
[17] = test system: Rattus norvegicus; assay: ED50 value was evaluated for antiinflammatory activity by carrageenan-induced rat paw edema method (CPE) on peroral administration; value may range from 12.71 to 51.24; format: functional; conditions: po; how it was run: as §1

## Cc1cc(C(C)C(=O)O)ccc1Nc1ccccn1 (stereo not drawn)
[1]
  ED50: 16.8 mg/kg
[2]
  ED50: 36.9 mg/kg

## CC(C(=O)O)c1ccc(Nc2ccc([N+](=O)[O-])cn2)cc1 (stereo not drawn)
[3]
  ED50: ≥ 100 mg/kg
[4]
  ED50: 56.6 mg/kg

## Cc1cc(Nc2ccc(CC(=O)O)cc2)ncn1
[3]
  ED50: > 100 mg/kg
[1]
  ED50: > 80 mg/kg

## Cc1ccc(Nc2ccc(C(C)C(=O)O)cc2)nc1 (stereo not drawn)
[3]
  ED50: ≥ 100 mg/kg
[1]
  ED50: ≥ 80 mg/kg

## CC(C)Cc1ccc(C(C)C(=O)O)cc1 (stereo not drawn) [IBUPROFEN]
[5]
  ED50: 50 mg/kg
[6]
  UD50: 124.6 mg/kg

## CC(C(=O)O)c1ccc(Nc2ccncc2)cc1 (stereo not drawn)
[3]
  ED50: ≥ 100 mg/kg
[1]
  ED50: > 80 mg/kg

## CC(C(=O)O)c1ccc(Nc2ccc(Cl)cn2)cc1 (stereo not drawn)
[3]
  ED50: ≥ 100 mg/kg
[1]
  ED50: ≥ 80 mg/kg

## O=C(O)Cc1ccc(Nc2ccccn2)cc1
[7]
  ED50: 15.8 mg/kg
[3]
  ED50: > 100 mg/kg

## Cc1cccnc1Nc1ccc(C(C)C(=O)O)cc1 (stereo not drawn)
[3]
  ED50: ≥ 100 mg/kg
[1]
  ED50: ≥ 80 mg/kg

## CC(C(=O)O)c1cccc(Nc2ccccn2)c1 (stereo not drawn)
[3]
  ED50: > 100 mg/kg
[8]
  ED50: 77.9 mg/kg

## CSc1nccc(Nc2ccc(CC(=O)O)cc2)n1
[9]
  ED50: > 100 mg/kg
[1]
  ED50: > 80 mg/kg

## CC(C(=O)O)c1ccc(Nc2ccccn2)cc1Cl (stereo not drawn)
[3]
  ED50: ≥ 100 mg/kg
[1]
  ED50: ≥ 80 mg/kg

## Cc1ccnc(Nc2ccc(C(C)C(=O)O)cc2)c1 (stereo not drawn)
[3]
  ED50: > 100 mg/kg
[1]
  ED50: > 80 mg/kg

## CC(C(=O)O)c1ccc(Nc2ccccn2)c(Cl)c1 (stereo not drawn)
[10]
  UD50: 545 mg/kg
[11]
  Ratio: 41.6
[12]
  LD50: 729 mg/kg

## CC(C(=O)O)c1ccc(Nc2ccc(Br)cn2)cc1 (stereo not drawn)
[13]
  ED50: 100 mg/kg
[1]
  ED50: ≥ 80 mg/kg

## CC(C(=O)O)c1ccc(Nc2ccccn2)cc1 (stereo not drawn)
[14]
  LD50: 1910 mg/kg
[15]
  UD50: >640 mg/kg
[16]
  ED50: 10 mg/kg
[11]
  Ratio: > 64

## Cc1cc(Nc2ccc(C(C)C(=O)O)cc2)ncn1 (stereo not drawn)
[3]
  ED50: ≥ 100 mg/kg
[1]
  ED50: > 80 mg/kg

## O=C(O)Cc1ccc(Nc2ccc3ccccc3n2)cc1
[3]
  ED50: ≥ 100 mg/kg
[1]
  ED50: > 80 mg/kg

## O=C(O)Cc1cccc(Nc2ccccn2)c1
[3]
  ED50: ≥ 100 mg/kg
[1]
  ED50: > 80 mg/kg

## Cc1cccc(Nc2ccc(C(C)C(=O)O)cc2)n1 (stereo not drawn)
[3]
  ED50: > 100 mg/kg
[1]
  ED50: > 80 mg/kg

## CC(C(=O)O)c1ccc(Nc2ccc3ccccc3n2)cc1 (stereo not drawn)
[3]
  ED50: ≥ 100 mg/kg
[1]
  ED50: > 80 mg/kg

## O=C(O)Cc1ccc(Nc2ccncc2)cc1
[1]
  ED50: > 80 mg/kg

## CC(C(=O)O)c1ccc(Nc2ccccc2)cc1 (stereo not drawn)
[3]
  ED50: > 100 mg/kg
[17]
  ED50: 25.5 mg/kg
